Experimental data: ChEMBL document CHEMBL1955823, “Imidazo[1,2-a]pyrazines as novel PI3K inhibitors” (Bioorg Med Chem Lett, 2012)

Tests used:
[1] = target: Serine/threonine-protein kinase pim-2 (Homo sapiens) (UniProt Q9P1W9); assay: Inhibition of PIM2 at 5 to 10 uM
[2] = target: Tyrosine-protein kinase JAK2 (Homo sapiens) (UniProt O60674); assay: Inhibition of JAK2 at 5 to 10 uM
[3] = target: T1, PI3-kinase p110-alpha/p85-alpha (Homo sapiens, UniProt P42336); assay: Inhibition of PI3K p110alpha/p85alpha-mediated AKT1 phosphorylation at Ser473 in human U2OS cells; format: cell-based
T1 sequence (P27986 whole entry): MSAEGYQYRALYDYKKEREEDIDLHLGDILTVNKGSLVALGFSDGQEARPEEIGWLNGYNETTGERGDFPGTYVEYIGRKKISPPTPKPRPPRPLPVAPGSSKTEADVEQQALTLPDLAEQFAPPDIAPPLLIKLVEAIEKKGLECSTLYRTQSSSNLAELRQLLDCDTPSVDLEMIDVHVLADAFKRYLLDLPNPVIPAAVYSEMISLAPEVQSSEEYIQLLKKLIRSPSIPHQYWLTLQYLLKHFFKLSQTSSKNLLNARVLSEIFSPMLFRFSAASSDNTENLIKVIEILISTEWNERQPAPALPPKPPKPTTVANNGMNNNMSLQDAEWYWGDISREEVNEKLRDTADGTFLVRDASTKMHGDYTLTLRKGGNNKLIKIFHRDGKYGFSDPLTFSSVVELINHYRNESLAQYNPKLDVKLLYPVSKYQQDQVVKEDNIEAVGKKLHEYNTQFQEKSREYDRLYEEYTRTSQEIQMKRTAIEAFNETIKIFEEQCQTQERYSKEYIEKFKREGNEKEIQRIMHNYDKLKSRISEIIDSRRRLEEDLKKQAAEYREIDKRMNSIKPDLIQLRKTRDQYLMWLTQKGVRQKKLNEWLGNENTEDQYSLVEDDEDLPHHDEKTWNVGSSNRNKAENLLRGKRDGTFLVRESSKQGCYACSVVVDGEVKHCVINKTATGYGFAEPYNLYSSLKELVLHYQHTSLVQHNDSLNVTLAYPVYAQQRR
T1 sequence (P42336 whole entry): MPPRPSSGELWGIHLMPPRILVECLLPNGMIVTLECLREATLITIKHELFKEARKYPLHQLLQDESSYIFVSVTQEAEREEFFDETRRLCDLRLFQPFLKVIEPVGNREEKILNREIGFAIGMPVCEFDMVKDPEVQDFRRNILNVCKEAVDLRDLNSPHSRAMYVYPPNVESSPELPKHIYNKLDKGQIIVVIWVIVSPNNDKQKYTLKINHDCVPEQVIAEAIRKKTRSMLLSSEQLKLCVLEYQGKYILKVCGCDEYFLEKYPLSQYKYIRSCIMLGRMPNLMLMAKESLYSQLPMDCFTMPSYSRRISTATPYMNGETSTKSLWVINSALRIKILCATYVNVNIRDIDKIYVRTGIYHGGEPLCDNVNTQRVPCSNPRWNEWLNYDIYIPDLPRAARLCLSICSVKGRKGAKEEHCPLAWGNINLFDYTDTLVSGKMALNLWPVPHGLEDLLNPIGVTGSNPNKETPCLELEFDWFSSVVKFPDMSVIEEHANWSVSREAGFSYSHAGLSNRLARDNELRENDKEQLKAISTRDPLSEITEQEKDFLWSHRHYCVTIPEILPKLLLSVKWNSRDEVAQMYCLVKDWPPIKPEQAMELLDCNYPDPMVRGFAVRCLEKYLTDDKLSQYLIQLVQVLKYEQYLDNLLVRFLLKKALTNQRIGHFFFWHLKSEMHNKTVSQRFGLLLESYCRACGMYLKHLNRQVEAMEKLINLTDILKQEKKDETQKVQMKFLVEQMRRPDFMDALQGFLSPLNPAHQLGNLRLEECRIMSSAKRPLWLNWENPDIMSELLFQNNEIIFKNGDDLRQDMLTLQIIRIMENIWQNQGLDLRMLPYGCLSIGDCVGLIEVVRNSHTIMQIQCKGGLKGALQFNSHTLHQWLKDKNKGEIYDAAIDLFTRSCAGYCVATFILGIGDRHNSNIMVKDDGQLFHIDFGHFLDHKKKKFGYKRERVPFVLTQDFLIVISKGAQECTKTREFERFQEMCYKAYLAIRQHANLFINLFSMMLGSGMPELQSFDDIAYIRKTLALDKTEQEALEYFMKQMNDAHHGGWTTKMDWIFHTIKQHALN
Method in brief: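 Endogenous phospho-Akt1 (Ser473) measured in U2OS osteosarcoma cells kept in 0.1% FBS and then serum-stimulated; read-out by cell-based ELISA with femto chemiluminescent substrate.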

[4] = target: T2, Inhibitor of nuclear factor kappa-B kinase subunit beta (Homo sapiens) (UniProt O14920); assay: Inhibition of IKK-beta at 5 to 10 uM
T2 sequence (whole entry): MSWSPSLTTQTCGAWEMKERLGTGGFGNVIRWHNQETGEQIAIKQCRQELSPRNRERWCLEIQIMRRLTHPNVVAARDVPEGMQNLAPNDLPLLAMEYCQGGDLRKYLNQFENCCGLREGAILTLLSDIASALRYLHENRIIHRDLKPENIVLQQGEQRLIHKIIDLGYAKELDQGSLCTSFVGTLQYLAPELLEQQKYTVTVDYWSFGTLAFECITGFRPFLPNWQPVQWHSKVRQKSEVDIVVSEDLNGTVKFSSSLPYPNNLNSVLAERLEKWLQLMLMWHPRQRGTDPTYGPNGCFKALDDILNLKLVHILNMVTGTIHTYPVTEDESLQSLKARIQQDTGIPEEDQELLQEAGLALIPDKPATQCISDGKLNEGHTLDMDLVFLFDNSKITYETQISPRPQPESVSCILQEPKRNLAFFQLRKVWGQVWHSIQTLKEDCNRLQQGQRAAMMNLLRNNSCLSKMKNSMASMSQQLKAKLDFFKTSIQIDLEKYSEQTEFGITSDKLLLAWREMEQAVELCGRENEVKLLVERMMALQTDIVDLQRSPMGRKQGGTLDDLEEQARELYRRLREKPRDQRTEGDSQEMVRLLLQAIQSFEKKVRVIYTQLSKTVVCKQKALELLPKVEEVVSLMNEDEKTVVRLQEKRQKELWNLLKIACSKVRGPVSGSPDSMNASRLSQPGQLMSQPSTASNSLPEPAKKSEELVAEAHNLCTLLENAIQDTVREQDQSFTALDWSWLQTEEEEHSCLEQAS

[5] = target: Ribosomal protein S6 kinase alpha-1 (Homo sapiens) (UniProt Q15418); assay: Inhibition of RPS6KA1 at 5 to 10 uM
[6] = target: Insulin receptor (Homo sapiens) (UniProt P06213); assay: Inhibition of INS-R at 5 to 10 uM
Chain of Insulin receptor (Homo sapiens) (P06213 28-758 limits assumed): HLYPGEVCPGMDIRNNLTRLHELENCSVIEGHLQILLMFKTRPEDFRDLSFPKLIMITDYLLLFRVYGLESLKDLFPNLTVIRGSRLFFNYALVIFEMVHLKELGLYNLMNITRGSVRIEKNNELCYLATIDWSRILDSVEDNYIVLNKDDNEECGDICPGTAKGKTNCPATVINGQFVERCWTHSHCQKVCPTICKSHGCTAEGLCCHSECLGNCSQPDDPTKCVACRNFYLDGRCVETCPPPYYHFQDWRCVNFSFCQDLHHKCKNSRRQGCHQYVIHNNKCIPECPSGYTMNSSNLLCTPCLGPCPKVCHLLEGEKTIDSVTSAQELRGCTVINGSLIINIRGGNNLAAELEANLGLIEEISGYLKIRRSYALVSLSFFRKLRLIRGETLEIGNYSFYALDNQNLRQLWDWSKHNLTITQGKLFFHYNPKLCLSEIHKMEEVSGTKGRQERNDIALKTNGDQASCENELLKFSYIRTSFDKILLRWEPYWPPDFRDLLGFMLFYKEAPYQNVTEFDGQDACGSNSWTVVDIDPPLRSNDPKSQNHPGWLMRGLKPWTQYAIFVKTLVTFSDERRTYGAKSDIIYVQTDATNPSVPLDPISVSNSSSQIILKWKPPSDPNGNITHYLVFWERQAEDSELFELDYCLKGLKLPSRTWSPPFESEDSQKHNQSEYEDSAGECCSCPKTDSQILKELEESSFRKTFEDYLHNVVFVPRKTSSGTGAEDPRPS
Chain of Insulin receptor (Homo sapiens) (P06213 763-1382 limits assumed): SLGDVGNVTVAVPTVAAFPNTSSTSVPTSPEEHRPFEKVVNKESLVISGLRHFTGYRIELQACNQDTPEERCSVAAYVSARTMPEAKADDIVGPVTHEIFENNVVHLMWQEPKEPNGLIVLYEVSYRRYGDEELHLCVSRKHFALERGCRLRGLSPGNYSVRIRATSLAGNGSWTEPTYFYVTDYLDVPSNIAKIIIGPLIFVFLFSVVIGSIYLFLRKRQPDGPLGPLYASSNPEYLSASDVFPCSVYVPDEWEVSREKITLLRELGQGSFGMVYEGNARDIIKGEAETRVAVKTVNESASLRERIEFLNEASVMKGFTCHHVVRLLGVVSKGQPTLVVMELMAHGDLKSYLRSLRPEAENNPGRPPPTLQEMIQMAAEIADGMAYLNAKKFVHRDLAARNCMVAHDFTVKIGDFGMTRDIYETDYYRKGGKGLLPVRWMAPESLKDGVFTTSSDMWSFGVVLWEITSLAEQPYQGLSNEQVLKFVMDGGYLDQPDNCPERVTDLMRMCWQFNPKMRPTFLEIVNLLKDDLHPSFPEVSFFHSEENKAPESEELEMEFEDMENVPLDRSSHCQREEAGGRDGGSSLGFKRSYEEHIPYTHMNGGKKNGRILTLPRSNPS

[7] = target: PI3-kinase p110-delta/p85-alpha (Homo sapiens, UniProt O00329); assay: Inhibition of human PI3K p110delta/p85alpha; format: protein-complex assay; conditions: read-out: Ki(app)
Chain of PI3-kinase p110-delta/p85-alpha (P27986 whole entry): as the sequence (P27986 whole entry) above
Chain of PI3-kinase p110-delta/p85-alpha (O00329 whole entry): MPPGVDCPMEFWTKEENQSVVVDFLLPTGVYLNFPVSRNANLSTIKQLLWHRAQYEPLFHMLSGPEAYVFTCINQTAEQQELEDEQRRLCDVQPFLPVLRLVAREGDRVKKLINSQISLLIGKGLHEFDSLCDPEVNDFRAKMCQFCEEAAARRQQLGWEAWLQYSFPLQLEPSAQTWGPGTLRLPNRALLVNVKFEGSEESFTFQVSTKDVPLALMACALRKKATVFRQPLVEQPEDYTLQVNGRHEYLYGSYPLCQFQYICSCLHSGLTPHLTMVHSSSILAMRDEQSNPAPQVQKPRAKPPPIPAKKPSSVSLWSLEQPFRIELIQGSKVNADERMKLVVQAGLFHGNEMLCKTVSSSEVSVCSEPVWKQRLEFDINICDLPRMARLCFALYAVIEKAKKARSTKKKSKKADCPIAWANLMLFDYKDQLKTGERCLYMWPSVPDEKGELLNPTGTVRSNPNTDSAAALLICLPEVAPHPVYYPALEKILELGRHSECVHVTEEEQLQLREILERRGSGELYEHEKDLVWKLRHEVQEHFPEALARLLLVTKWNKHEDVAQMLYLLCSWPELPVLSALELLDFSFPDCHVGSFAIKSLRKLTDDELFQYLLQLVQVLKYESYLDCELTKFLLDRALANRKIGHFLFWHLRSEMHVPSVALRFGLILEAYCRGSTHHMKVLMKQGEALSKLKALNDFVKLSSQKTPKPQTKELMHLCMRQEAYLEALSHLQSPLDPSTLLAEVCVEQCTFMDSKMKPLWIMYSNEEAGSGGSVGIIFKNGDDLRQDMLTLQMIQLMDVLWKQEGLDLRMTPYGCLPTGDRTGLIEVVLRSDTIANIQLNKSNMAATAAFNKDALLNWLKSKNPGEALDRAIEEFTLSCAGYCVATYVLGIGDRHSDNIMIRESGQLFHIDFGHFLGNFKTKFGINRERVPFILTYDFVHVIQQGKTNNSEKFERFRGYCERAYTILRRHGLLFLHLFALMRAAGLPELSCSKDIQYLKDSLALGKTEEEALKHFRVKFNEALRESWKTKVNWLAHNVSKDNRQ

[8] = target: Serine/threonine-protein kinase pim-1 (Homo sapiens) (UniProt P11309); assay: Inhibition of PIM1 at 5 to 10 uM
Chain of Serine/threonine-protein kinase pim-1 (Homo sapiens) (P11309 whole entry, looked up): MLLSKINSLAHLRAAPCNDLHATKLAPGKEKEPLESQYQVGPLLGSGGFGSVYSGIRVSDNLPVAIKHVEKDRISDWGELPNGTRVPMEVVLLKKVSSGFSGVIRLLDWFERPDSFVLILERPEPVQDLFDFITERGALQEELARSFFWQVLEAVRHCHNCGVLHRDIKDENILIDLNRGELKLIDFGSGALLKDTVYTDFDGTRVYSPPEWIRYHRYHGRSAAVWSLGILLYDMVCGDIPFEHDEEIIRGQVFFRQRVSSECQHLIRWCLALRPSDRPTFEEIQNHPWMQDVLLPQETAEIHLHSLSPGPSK

[9] = system: Serine/threonine-protein kinase B-raf (Homo sapiens), P15056 [V600E]; assay: Inhibition of BRAF V600E mutant at 5 to 10 uM
CYP2C19 = CYP2C19 (Homo sapiens, UniProt P33261); assay: Inhibition of CYP2C19 at 10 uM; format: ADME
Method in brief: (§1)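 CYP isoform panel (1A2, 2C9, 2C19, 2D6, 3A4); percent inhibition recorded at 10 µM test compound; run in duplicate by an outside contractor.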

CYP1A2 = target: T3, CYP1A2 (Homo sapiens, UniProt P05177); assay: Inhibition of CYP1A2 at 10 uM; format: ADME; method in brief: as §1
T3 sequence (P05177 whole entry): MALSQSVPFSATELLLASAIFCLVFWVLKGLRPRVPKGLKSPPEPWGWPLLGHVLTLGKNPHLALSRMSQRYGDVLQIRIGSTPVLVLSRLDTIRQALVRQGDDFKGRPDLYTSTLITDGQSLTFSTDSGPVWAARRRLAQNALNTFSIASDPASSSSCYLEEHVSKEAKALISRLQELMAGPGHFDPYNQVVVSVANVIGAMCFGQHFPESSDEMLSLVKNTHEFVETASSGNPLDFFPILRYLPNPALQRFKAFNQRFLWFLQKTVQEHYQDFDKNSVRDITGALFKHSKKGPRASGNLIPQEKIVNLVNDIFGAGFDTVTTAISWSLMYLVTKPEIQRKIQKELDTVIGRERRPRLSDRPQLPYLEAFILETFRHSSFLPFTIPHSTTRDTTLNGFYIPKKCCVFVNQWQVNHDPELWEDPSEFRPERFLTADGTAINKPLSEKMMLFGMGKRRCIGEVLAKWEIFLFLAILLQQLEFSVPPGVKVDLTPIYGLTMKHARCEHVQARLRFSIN

[10] = Metabolic stability in mouse liver microsomes assessed as compound remaining at 1 uM after 30 mins
CYP2D6 = CYP2D6 (Homo sapiens, UniProt P10635); assay: Inhibition of CYP2D6 at 10 uM; format: ADME; method in brief: as §1
CYP3A4 = CYP3A4 (Homo sapiens, UniProt P08684); assay: Inhibition of CYP3A4 at 10 uM; format: ADME; method in brief: as §1
CYP2C9 = CYP2C9 (Homo sapiens, UniProt P11712); assay: Inhibition of CYP2C9 at 10 uM; format: ADME; method in brief: as §1
[11] = target: T1, PI3-kinase p110-alpha/p85-alpha; assay: Inhibition of PI3K p110alpha/p85alpha; format: protein-complex assay
Method in brief: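 Biochemical kinase assay following the kit manufacturer's protocol with a modified kinase buffer (50 mM HEPES pH 7.5, 3 mM MgCl2, 100 mM NaCl, 1 mM EGTA, 0.04% CHAPS, 2 mM TCEP, 0.01 mg/ml BGG); 10 nM enzyme; ATP 50 µM; values are averages of two independent experiments, each in duplicate.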

[12] = Metabolic stability in human liver microsomes assessed as compound remaining at 1 uM after 30 mins

Chain of Serine/threonine-protein kinase pim-2 (Homo sapiens) (Q9P1W9 whole entry, looked up): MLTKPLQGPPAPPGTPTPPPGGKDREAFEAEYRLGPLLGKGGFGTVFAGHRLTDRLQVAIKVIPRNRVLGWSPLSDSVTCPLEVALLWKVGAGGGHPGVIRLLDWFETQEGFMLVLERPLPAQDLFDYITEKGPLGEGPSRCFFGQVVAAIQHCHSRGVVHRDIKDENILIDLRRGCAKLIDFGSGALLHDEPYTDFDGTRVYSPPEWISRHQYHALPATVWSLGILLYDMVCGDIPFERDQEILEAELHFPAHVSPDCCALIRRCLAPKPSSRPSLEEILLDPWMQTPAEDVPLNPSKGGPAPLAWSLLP

inhibition [1]	inhibition [2]	EC50 [3]	inhibition [4]	inhibition [5]	inhibition [6]	Ki [7]	inhibition [8]	inhibition [9]	inhibition at 10 µM (CYP2C19)	inhibition at 10 µM (CYP1A2)	remaining at 0.5 h, 1 µM [10]	inhibition at 10 µM (CYP2D6)	inhibition at 10 µM (CYP3A4)	inhibition at 10 µM (CYP2C9)	IC50 [11]	remaining at 0.5 h, 1 µM [12]	SMILES
< 50%	< 50%	452 nM	< 50%	< 50%	50%	6.5 nM	< 50%	< 50%	–	–	–	–	–	–	–	–	O=C(NCCN1CCOCC1)c1cn2cc(-c3cccc4[nH]ncc34)nc(N3CCOCC3)c2n1
< 50%	< 50%	495 nM	< 50%	< 50%	50%	65 nM	< 50%	< 50%	< 25%	< 25%	28%	< 25%	< 25%	< 25%	145 nM	35%	CS(=O)(=O)N1CCN(Cc2cn3c(Cl)c(-c4cccc5[nH]ncc45)nc(N4CCOCC4)c3n2)CC1
< 50%	< 50%	114 nM	< 50%	< 50%	50%	2.8 nM	< 50%	< 50%	–	–	–	–	–	–	31 nM	–	COCCCNC(=O)c1cn2cc(-c3cccc4[nH]ncc34)nc(N3CCOCC3)c2n1
< 50%	< 50%	–	< 50%	< 50%	50%	–	< 50%	< 50%	< 25%	< 25%	32%	< 25%	< 25%	< 25%	–	48%	CS(=O)(=O)N1CCN(Cc2cn3cc(-c4cccc5[nH]ncc45)nc(N4CCOCC4)c3n2)CC1
< 50%	< 50%	203 nM	< 50%	< 50%	50%	43 nM	< 50%	< 50%	–	–	–	–	–	–	194 nM	–	CS(=O)(=O)N1CCN(Cc2cn3c(C#N)c(-c4cccc5[nH]ncc45)nc(N4CCOCC4)c3n2)CC1
< 50%	< 50%	600 nM	< 50%	< 50%	50%	17.1 nM	< 50%	< 50%	–	–	–	–	–	–	–	–	CNC(=O)c1cn2cc(-c3cccc4[nH]ncc34)nc(N3CCOCC3)c2n1
< 50%	< 50%	208 nM	< 50%	< 50%	50%	8 nM	< 50%	< 50%	–	–	–	–	–	–	47 nM	–	CS(=O)(=O)N1CCN(Cc2nc3c(N4CCOCC4)nc(-c4cccc5[nH]ncc45)cn3c2Br)CC1
< 50%	< 50%	429 nM	< 50%	< 50%	50%	3.6 nM	< 50%	< 50%	–	–	–	–	–	–	35 nM	–	CN(C)CCCNC(=O)c1cn2cc(-c3cccc4[nH]ncc34)nc(N3CCOCC3)c2n1
